Published values collected from several papers.
Each line is one published result; the experiments were not run side by side.
Oprk1: Kappa-type opioid receptor (Oprk1, Mus musculus, UniProt P33534)
MPO: Myeloperoxidase (MPO, Homo sapiens, UniProt P05164)
SLC6A2: Sodium-dependent noradrenaline transporter (SLC6A2, Homo sapiens, UniProt P23975)

The inhibition of CC(C)[C@@H](CN1CCc2ccccc2C1)NC(=O)c1cccc(-c2cccc(C#N)c2)c1 is reported as 80.6% (Oprk1; ligand displacement, radioligand; 10 µM).
For O=c1c(O[C@@H]2O[C@H](CO)[C@H](O)[C@H](O)[C@H]2O)c(-c2ccc(O)c(O)c2)oc2cc(O)cc(O)c12, the inhibition was 79.1% (srtA (Staphylococcus aureus, UniProt Q2FV99); enzyme activity, inhibitor, FRET; 120 µM).
CC(C)[C@H](CN1CCc2ccccc2C1)NC(=O)c1c(Cl)cncc1Cl gave an inhibition of 69.4% (Oprk1; ligand displacement, radioligand; 10 µM).
COc1ccc(C(=O)NC2CCCc3c2[nH]c2c(Cl)cccc32)cc1OC (stereo not shown) has an inhibition of about 41% (Cysteinyl leukotriene receptor 1 (CYSLTR1, Homo sapiens, UniProt Q9Y271); calcium signal, antagonist; HEK293; 33 µM).
With CC(C)[C@H](CN1CCc2ccccc2C1)NC(=O)c1cccc(-c2ccccc2)c1 the inhibition was 72.2% (Oprk1; ligand displacement, radioligand; 10 µM).
CC(C)OCCn1c(=S)[nH]c(=O)c2[nH]ccc21 has an inhibition of 96.2% (MPO; enzyme activity, inhibitor, fluorescence; 0.3704 µM).
The inhibition of CCOC(=O)[C@@]12C[C@@H]1[C@@H](n1cnc3c(Nc4ccccc4)nc(C#Cc4ccc(Cl)s4)nc31)[C@H](O)[C@@H]2O is reported as 78% (SLC6A2; ligand displacement, radioligand; 10 µM).
For CC(C)[C@@H](CN1CCc2ccccc2C1)NC(=O)C=Cc1ccccc1, the inhibition was 22.7% (Oprk1; ligand displacement, radioligand; 10 µM).
With NC/C(=C\F)COc1cccc(Cn2c(=S)[nH]c(=O)c3[nH]cnc32)c1 the inhibition was 99.2% (MPO; enzyme activity, inhibitor, fluorescence; 3.333 µM).
CCOC(=O)[C@@]12C[C@@H]1[C@@H](n1cnc3c(NCCCCCc4ccccc4)nc(C#Cc4ccc(Cl)s4)nc31)[C@H](O)[C@@H]2O has an inhibition of 0% (SLC6A2; transporter uptake, inhibitor, radiometric; HEK293; 10 µM).
With Cc1cc(F)cc2c(CCC(=O)N[C@@H]3C(=O)NC[C@H]3O)c(-c3ccc(F)cc3)[nH]c12 the inhibition was 21% (SLC6A2; cell-free assay; 10 µM).
CCOC(=O)[C@@]12C[C@@H]1[C@@H](n1cnc3c(NCCCCCCc4ccccc4)nc(I)nc31)[C@H](O)[C@@H]2O gave an inhibition of 52% (SLC6A2; ligand displacement, radioligand; 10 µM).
For Cc1cc(O)c(-c2ccc([C@@H](C)CN(C)C)cc2)c2c1[nH]c(=O)c1sccc12, the inhibition was 5.19% (RPS6KC1 (Homo sapiens, UniProt Q96S38); cell-free assay, inhibitor; 0.1 µM, lysate).
OC[C@@]12C[C@@H]1[C@@H](n1cnc3c(N[C@@H](C4CCC4)C4CC4)nc(C#Cc4ccc(Cl)s4)nc31)[C@H](O)[C@@H]2O has an inhibition of 90% (SLC6A2; ligand displacement, radioligand; 10 µM).
The inhibition of COc1ccc(Cl)cc1-c1cc(=O)[nH]c(=S)n1CC(N)=O is reported as 98.3% (MPO; enzyme activity, inhibitor, fluorescence; 30 µM).
With CC(C)[C@H](CN1CCc2ccccc2C1)NC(=O)c1ccc([N+](=O)[O-])s1 the inhibition was 64.5% (Oprk1; ligand displacement, radioligand; 10 µM).
CCOC(=O)[C@@]12C[C@@H]1[C@@H](n1cnc3c(NCCCCCc4ccccc4)nc(C#Cc4ccccc4)nc31)[C@H](O)[C@@H]2O gave an inhibition of 1% (SLC6A2; transporter uptake, inhibitor, radiometric; HEK293; 10 µM).
CC(C)[C@@H](CN1CCc2ccccc2C1)NC(=O)c1ccc(F)cc1 has an inhibition of 75.7% (Oprk1; ligand displacement, radioligand; 10 µM).
The inhibition of CCOC(=O)[C@@]12C[C@@H]1[C@@H](n1cnc3c(NCc4cccc(Cl)c4)nc(C#Cc4ccc(Cl)s4)nc31)[C@H](O)[C@@H]2O is reported as 78% (SLC6A2; ligand displacement, radioligand; 10 µM).
